These results are taken from ChEMBL document CHEMBL1157725 (Bioorg Med Chem, 2010).

The nature of experiment [1]: Inhibition of tubulin in rat A10 cells assessed as induction of cellular microtubule disassembly after 18 hrs by indirect immunofluorescence technique. It counts as cell-based. Conditions: A10, 18 h. Summed up: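 A-10 cells plated on glass coverslips and treated with compound at varying concentrations for 18 h. After fixation, microtubules immunostained with a β-tubulin antibody (indirect immunofluorescence) and nuclei stained with DAPI. Read by fluorescence microscopy. Percentage of cellular microtubule loss estimated visually across the concentration range.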

The test system of another experiment is MCF7. Kind of experiment: Antiproliferative activity against human MCF7 cells after 24 hrs by SRB assay. It counts as functional, cell-based. As to conditions: MCF7, 24 h. The essentials: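 MCF-7 cells are grown for 24 h with or without drug, then for a further 48 h. Total cell protein is measured by sulforhodamine B staining, and the IC₅₀ is derived from it.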
A general note: The SRB assay estimates cell density from bound dye.

In general, EC50 refers to the concentration at which the effect is half-maximal. Broadly, the IC50 is the concentration at which inhibition is half-maximal. Higher therefore signals a need for much substance. Regarding `COc1ccc(/C=C\c2cc(OC)c(OC)c(OC)c2)cc1O` [COMBRETASTATIN A4], in experiment [1], the EC50 was less than 25 nM. This compound also had an IC50 in the experiment on MCF7 of 32 nM.
